Hits are enriched below; roughly 4.1% of the tested compounds scored in any of these assays.
KCNQ1 inh: human KCNQ1 channel inhibition. CHO-K1 KCNQ1, FluxOR thallium flux fluorescence; stronger effect = higher value. B-score at 10 µM. 310,000 tested, 1.3% active. AID 2642;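 active means compounds whose thallium flux B-score, printed positive for inhibition, exceeds three library SD while starting fluorescence stays within three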;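 further: channel opened by potassium depolarization with thallium stimulus after 20 min compound exposure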
Target sequence (P51787 whole entry, looked up): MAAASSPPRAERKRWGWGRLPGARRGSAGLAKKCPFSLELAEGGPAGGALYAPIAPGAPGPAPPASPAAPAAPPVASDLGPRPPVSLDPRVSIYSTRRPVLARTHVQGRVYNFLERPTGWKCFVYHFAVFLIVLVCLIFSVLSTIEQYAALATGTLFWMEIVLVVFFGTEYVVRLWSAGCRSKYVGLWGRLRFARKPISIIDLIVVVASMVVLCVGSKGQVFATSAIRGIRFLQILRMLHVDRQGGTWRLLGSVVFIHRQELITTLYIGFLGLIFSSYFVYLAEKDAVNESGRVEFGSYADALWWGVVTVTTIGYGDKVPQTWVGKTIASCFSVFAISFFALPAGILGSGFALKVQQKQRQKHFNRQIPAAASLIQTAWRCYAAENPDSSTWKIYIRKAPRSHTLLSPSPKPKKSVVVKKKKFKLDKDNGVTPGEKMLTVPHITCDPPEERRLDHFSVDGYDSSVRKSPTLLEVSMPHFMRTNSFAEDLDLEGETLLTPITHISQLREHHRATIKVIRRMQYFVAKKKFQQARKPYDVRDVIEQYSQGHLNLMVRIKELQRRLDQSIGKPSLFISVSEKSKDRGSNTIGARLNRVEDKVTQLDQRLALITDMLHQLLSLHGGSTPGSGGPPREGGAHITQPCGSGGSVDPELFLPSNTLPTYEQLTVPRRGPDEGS
KCNK3 inh: human KCNK3 channel inhibition, primary screen; B-score at 10 µM; 340,000 tested, 0.84% active; O14649; AID 602410; CHO-KCNK3 thallium flux, FluxOR fluorescence; stronger effect = lower value;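 active means B-score under library mean minus 4 SD, starting fluorescence ratio at most library mean plus 5 SD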;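 further: more negative B-score means stronger inhibition of thallium flux through KCNK3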
KCNQ1 pot: human KCNQ1 channel potentiation or activation; B-score at 10 µM; CHO-K1 KCNQ1, thallium flux FluxOR fluorescence; stronger effect = higher value; 310,000 tested, 0.35% active; AID 2648;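 active means fluorescence ratio B-score, a plate-corrected score, at least three library SD, with initial intensity B-score within 5 SD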
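Assay system: CHO-K1 cells stably expressing KCNQ1. Medium: assay buffer for compound exposure, DMSO matched across wells. Timing: 37 °C overnight plating, 90-min dark dye load, 20-min compound pretreatment. Signal: kinetic FluxOR fluorescence, 10 s baseline plus 110 s post-stimulus.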
KCNK9 inh: blocks the human KCNK9 two-pore domain potassium channel; 310,000 tested, 1.2% active; HEK293 KCNK9, FluxOR thallium flux fluorescence; stronger effect = lower value; Q9NPC2; B-score at 10 µM; AID 488922;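 active means ratio B-score over 3 SD below the library mean, with starting fluorescence within 5 SD of its mean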;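 further: negative B-score means less thallium flux so channel inhibition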
Cl transport mod: modulators of human KCC2 chloride dependent transport; Q9H2X9; KCC2 cells, thallium flux FluoZin-2 fluorescence; B-score of Tl+ flux slope (higher = more flux/activation; lower = inhibition) at 10 µM; 190,000 tested, 2.2% active; AID 1456;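 active means thallium flux slope and its plate-corrected score both differing from the plate sample mean at a set confidence after two filtering rounds, in either direction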;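 further: slope of fluorescence scaled to starting intensity during 10 to 20 s after thallium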
hERG protect: shields human hERG channel from block by proarrhythmic agents | activation (rescue from dofetilide block), less the hit threshold, % at 10 µM | Q12809 | 310,000 tested, 0.51% active | CHO-hERG, FluxOR thallium flux, dofetilide IC70 present | AID 1511;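 active means activation above the mean of controls blocked by dofetilide plus 5 SD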;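 further: thallium influx through hERG after potassium depolarization seen as dye fluorescence rise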
KCNK9 inh conf: human KCNK9 inhibitor confirmation; 4,900 tested, 43% active; HEK293 KCNK9 cells, FluxOR thallium flux fluorescence; inhibition, % at 10 µM; shares compounds with KCNK9 inh;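 active means thallium signal inhibited by more than 5 SD of the compound-free buffer control wells, on both duplicate plates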
Kir2-1 spec: tests whether KCNK9 modulators also affect mouse Kir2.1 | Kir2.1 cells, FluxOR thallium flux fluorescence | 4,900 tested, 4% active | inhibition, % at 10 µM | shares compounds with KCNK9 inh;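 active means thallium signal drop more than 5 SD beyond the mean of the no-compound control wells, seen in both duplicate plates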;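 further: signal is fluorescence rise after thallium addition divided by baseline fluorescence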
HEK293 Tl ctr: non-induced cell nonspecific activity of KCNK9 modulators; shares compounds with KCNK9 inh; non-induced KCNK9-HEK293, FluxOR thallium flux; inhibition, % at 10 µM; 4,900 tested, 40% active;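 active means thallium signal drop beyond 5 SD of the untreated control mean, on both duplicate plates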
A number is an active result; 0 = inactive; - = no result given.

SMILES	KCNQ1 inh	KCNK3 inh	KCNQ1 pot	KCNK9 inh	Cl transport mod	hERG protect	KCNK9 inh conf	Kir2-1 spec	HEK293 Tl ctr
O=c1c2ccccc2c(-c2ccccc2)nn1Cc1c(Cl)cccc1Cl	0	0	0	-10	-	0	33%	0	36%
COC(=O)c1sc(-c2ccc(Cl)cc2)cc1NC(=O)CSCC(=O)O	0	0	0	0	0	0	0	0	0
Cc1cc(C)nc(N/N=C/c2ccccc2Cl)n1	0	0	0	0	0	0	-	-	-
N#CC1(Cc2ccc([N+](=O)[O-])cc2)c2ccccc2C=CN1C(=O)c1ccccc1 (stereo not drawn)	0	0	0	-12	0	0	32%	0	34%
CC(C)c1onc(C(=O)N2CCOCC2)c1[N+](=O)[O-]	0	0	0	0	0	0	-	-	-
N#C/C(=C\c1coc2ccccc2c1=O)C(N)=S	0	0	0	0	0	0	-	-	-
CCN(C(=O)COC(=O)COc1ccc2c(c1)CCC2)c1c(N)n(Cc2ccccc2)c(=O)[nH]c1=O	-	0	-	-	-	-	-	-	-
CCCCn1c(SCC(=O)c2ccc(O)c(O)c2)nc2ccsc2c1=O	0	0	0	-16.2	0	0	40.0%	0	0
COc1ccc(Cn2c(C)nnc2-c2cnn(C)c2N)cc1OC	0	0	0	0	0	0	-	-	-
COc1ccc(-c2nnc(NC(=O)c3ccc(S(=O)(=O)N4CCc5ccccc5C4)cc3)o2)cc1	0	0	0	0	-	0	0	0	0
COc1cc(/C=C2\C(=N)N3N=C(C)SC3=NC2=O)cc(OC)c1OCCOc1ccccc1C	0	0	0	0	-	0	-	-	-
COc1ccccc1C1CCN(Cc2cccc3ccccc23)CC1	0	0	0	0	-	0	0	0	27.0%
CCn1c(SCC(=O)c2ccccc2)nc2c(c1=O)SC(C)C2 (stereo not drawn)	0	0	0	0	0	0	-	-	-
CN(Cc1cccc(Cl)c1Cl)C(=O)c1cccc(S(=O)(=O)N2CCN(Cc3ccccc3)CC2)c1	0	0	0	0	-	0	0	0	0
CCn1cc(CCCC(=O)NCc2cccc(OC)c2)c2ccccc21	0	0	0	0	-	0	0	0	0
CC1CCc2cccc3c(O)cc(=O)n1c23 (stereo not drawn)	0	0	0	0	-	0	-	-	-
CC(=O)Oc1cc2c(cc1Cl)C1(CC(c3ccccc3Cl)O2)CC(C)(C)NC(=S)N1 (stereo not drawn)	0	0	0	0	0	0	-	-	-
COc1ccccc1C(=O)/C=C/c1ccc(N2CCCCC2)c([N+](=O)[O-])c1	0	0	0	-10	0	0	50%	0	31%
COc1ccc(-c2cc(=O)n(-c3ccc([N+](=O)[O-])cc3)[nH]2)cc1	0	0	0	0	0	0	0	0	0
COc1ccc(-c2csc(NC(C)c3nc4cc(Cl)c(Cl)cc4n3CCOCCO)n2)cc1 (stereo not drawn)	0	0	0	-8.6	-	0	32%	0	40%
CC(C)OC(=O)CN1CCN(C2c3ccccc3-c3ccccc32)CC1	0	0	0	0	-	0	0	0	0
COc1ccc(N2C(=O)CS(=O)C(c3ccccc3)C2=O)cc1 (stereo not drawn)	0	0	0	0	0	0	-	-	-
CCCCN1C2=NCCCN2c2ccccc21	0	0	0	0	0	0	-	-	-
COc1ccc(NC(=O)C2CCN(S(C)(=O)=O)CC2)cc1Cl	0	0	0	0	-	0	-	-	-
CCCCn1c(SCC(=O)c2ccccc2)nc2ccsc2c1=O	0	0	0	-15.8	0	0	30.0%	0	28.0%
SMILES	KCNQ1 inh	KCNK3 inh	KCNQ1 pot	KCNK9 inh	Cl transport mod	hERG protect	KCNK9 inh conf	Kir2-1 spec	HEK293 Tl ctr
COc1ccccc1C1CCN(Cc2ccc(Cl)c(Cl)c2)CC1	0	0	0	0	-	0	0	0	0
COc1cc(OC)cc(C(=O)NNC(=O)c2ccc3ccccc3n2)c1	-	0	-	-	-	-	-	-	-
COc1cc(CNCCO)cc(Cl)c1OCc1ccc(Cl)cc1Cl	0	0	0	-8.7	0	0	46%	62%	0
Cc1ccccc1Nc1nnc(SCC2CCCCO2)s1 (stereo not drawn)	0	0	0	-8.8	0	0	0	0	0
COc1cccc(NC(=O)C(Cc2ccccc2)n2cccc2)c1 (stereo not drawn)	0	0	0	0	0	0	-	-	-
Cc1cc2ccccn2c1C(=O)c1ccccc1F	0	0	0	-12	-	0	0	0	0
O=C(O)CCn1cc(-c2ccc(Cl)cc2)nc1-c1ccncc1	-	0	-	-	-	-	-	-	-
Cn1c(=O)n(CCc2ccccc2)c2ccccc21	0	0	0	0	-	0	-	-	-
NS(=O)(=O)c1cccc(NC(=O)CN2CCc3ccccc32)c1	0	0	0	0	0	0	-	-	-
COc1ccc(-c2n[nH]c3c2CN(C(=O)c2ccccc2)CC3)cc1	0	0	0	0	-	0	0	0	0
Cn1c(=O)[nH]c(=O)c2c1nc(N1CCCCCC1)n2CC(N)=O	0	0	0	0	0	0	-	-	-
CCCCCc1cc(=O)oc2c(C(CCN3CCCC3)c3ccc(N(C)C)cc3)c(OC)cc(OC)c12 (stereo not drawn)	0	0	0	0	0	0	-	-	-
NC(=O)CSc1nc2c(c(=O)n1-c1ccccc1)C1(CCCCC1)Cc1ccccc1-2	0	0	0	0	0	0	-	-	-
Cc1ccc(NC(=O)CN2CCc3cc4c(cc3C2C)OCCCO4)cc1C (stereo not drawn)	0	0	0	0	-	0	0	0	31%
CC(OC(=O)c1oc2ccccc2c1COc1ccccc1)C(=O)NC(N)=O (stereo not drawn)	0	0	0	0	0	0	-	-	-
CCN(CC)S(=O)(=O)c1ccc(N2CCOCC2)c(NC(=O)c2cccc3ccccc23)c1	0	0	0	0	0	0	-	-	-
COc1ccccc1/C=N/Nc1cc(C)nc2ccc(C)cc12	0	0	0	0	-	0	-	-	-
O=[N+]([O-])c1ccccc1/C=N/N1CCN(c2ccncc2S(=O)(=O)N2CCCCC2)CC1	0	0	0	0	0	0	-	-	-
Cc1ccc2c(C(=O)CN3CC(C)CC(C)C3)c(C)[nH]c2c1 (stereo not drawn)	0	0	0	0	-	0	-	-	-
CCOC(=O)Cn1nc(-c2ccccc2)c2ccccc2c1=O	0	0	0	0	-	0	-	-	-
COc1ccc(C(=O)Nc2oc(-c3ccccc3)c(-c3ccccc3)c2C#N)cc1OC	0	0	0	-9.2	-	0	49%	0	38%
Cc1nn(Cc2ccccc2)c(=O)n1N(C)c1ncc(C(F)(F)F)cc1Cl	0	0	0	0	0	0	0	0	0
CCC(=O)Nc1ccc(C(=O)CSc2nnc(-c3ccccc3F)n2C2CC2)cc1	0	0	0	0	0	0	-	-	-

Screens as filed in PubChem BioAssay.
